Source: PubChem BioAssay AID1325 (NMMLSC, 2008)
The whole screen tested about 190,000 compounds, of which about 200 (0.11%) were called active. The list comes from a sample in which actives are over-represented; it also holds similar structures and randomly drawn compounds. A number with no mark means an inactive call.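 How the source made its calls: active means inhibition above 80%; inactive means the rest.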

Each compound was assayed against Broad substrate specificity ATP-binding cassette transporter ABCG2 (Homo sapiens) (UniProt Q9UNQ0) (assay: ABCG2 efflux pump inhibitors, primary screen, multiplex with ABCB1, IgMXP3 cells, flow cytometry (AID 1325;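 further: 0% = DMSO and 100% = nicardipine control wells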)). Details: JC-1 efflux, at 6.6 µM, active compounds read high.
Chain of Broad substrate specificity ATP-binding cassette transporter ABCG2 (Homo sapiens) (Q9UNQ0 whole entry, looked up): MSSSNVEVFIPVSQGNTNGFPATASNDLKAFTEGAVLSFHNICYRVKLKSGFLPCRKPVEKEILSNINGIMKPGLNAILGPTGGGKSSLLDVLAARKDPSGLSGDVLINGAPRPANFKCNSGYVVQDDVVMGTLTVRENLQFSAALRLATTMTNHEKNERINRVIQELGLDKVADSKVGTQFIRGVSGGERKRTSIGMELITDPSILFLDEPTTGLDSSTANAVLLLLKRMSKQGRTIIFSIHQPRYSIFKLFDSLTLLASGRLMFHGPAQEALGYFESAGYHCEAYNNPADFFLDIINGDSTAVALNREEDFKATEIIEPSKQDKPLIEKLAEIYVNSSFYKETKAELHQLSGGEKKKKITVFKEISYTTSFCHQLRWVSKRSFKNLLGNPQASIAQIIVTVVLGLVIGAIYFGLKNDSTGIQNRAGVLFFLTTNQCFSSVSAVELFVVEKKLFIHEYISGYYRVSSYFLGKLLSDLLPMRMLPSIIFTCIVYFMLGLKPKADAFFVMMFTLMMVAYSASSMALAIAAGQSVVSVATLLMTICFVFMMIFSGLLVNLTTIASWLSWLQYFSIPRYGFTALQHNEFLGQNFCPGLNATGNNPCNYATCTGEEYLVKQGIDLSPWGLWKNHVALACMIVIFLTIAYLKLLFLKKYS
Method in brief: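 Incubation: cells with compound and JC-1, 10 min at 25 °C, rotating, no wash / Test system: IgMXP3 (ABCG2) plus far-red-tagged CCRF-Adr (ABCB1) cells / Compound dosing: one concentration, 6.6 µM final / Also added: JC-1 fluorescent substrate / Evaluation: efflux inhibition in percent versus controls / Detection: flow cytometry, 530 nm JC-1 signal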

SMILES	inhibition
Cc1cc(OCc2cc(C(=O)O)oc2C)c2c3c(c(=O)oc2c1)CCCC3	-0.16%
CN(C)C(=O)Oc1cc(=O)n2c3c(cccc13)CCC2	8.26%
Cc1ccc(-c2nc3ccccc3c(=O)n2-c2ccc(Br)cn2)cc1	4.52%
COC(=O)COc1cc(C)cc2oc(=O)c3c(c12)CCCC3	85.8% (active)
COc1ccc(-c2nn(CCC#N)cc2C(=O)O)cc1	12.1%
